The source made the active and inactive calls. The rule behind the calls is not given here.
Tests used:
NCI-H460 = assay: Cytotoxicity against human H460 cells assessed as cell viability after 72 hrs by ATP-LITE assay; format: functional, cell-based; settings: NCI-H460, 72 h
Outline: (§1)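 ATP-LITE viability readout. Seeded 24 h before dosing (H460, H1299 at 2000 cells/well; PC3 at 3000 cells/well) in 12F2 or RPMI1640 with 5 mM L-glutamine, 5% FBS and pen/strep. Fresh 5% medium added, then compounds in 0.1% DMSO final. Viability read after 72 h treatment and normalized to DMSO-treated cells.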

[1] = Induction of apoptosis in human RS11846 cells after 1 to 2 days by FITC-annexin V and propidium iodide assay; format: functional, cell-based
[2] = Cytotoxicity against human H1299 cells assessed as cell viability after 72 hrs by ATP-LITE assay; format: functional, cell-based; settings: NCI-H1299, 72 h; outline: as §1
BP3 [3] = assay: (§2) Induction of apoptosis in human BP3 cells after 1 to 2 days by FITC-annexin V and propidium iodide assay; format: functional, cell-based
[4] = biological target: Bcl-2-like protein 1 (Homo sapiens) (UniProt Q07817); assay: Inhibition of Bcl-xL at 200 uM by 1D 1H NMR binding assay
Sequence of Bcl-2-like protein 1 (Homo sapiens) (Q07817 whole entry): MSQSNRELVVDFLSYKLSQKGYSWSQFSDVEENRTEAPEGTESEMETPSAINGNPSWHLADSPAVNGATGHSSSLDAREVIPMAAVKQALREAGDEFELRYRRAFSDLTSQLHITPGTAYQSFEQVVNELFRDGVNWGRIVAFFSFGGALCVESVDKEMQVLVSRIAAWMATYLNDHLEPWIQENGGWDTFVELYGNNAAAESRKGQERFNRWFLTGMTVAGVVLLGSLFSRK

[5] = Cytotoxicity against human PC3-ML cells assessed as cell viability after 72 hrs by ATP-LITE assay; format: functional, cell-based; outline: as §1
Mus musculus [6] = assay: Toxicity in human Bcl2 expressing B6 transgenic mouse administered as single dose at 72 umol/kg, ip after 24 hrs; format: organism-based; settings: in vivo
[7] = Cytotoxicity against wild type mouse fibroblast assessed as induction of cell death at 10 uM by FITC-annexin V and propidium iodide assay; format: cell-based
Outline: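 Wild-type MEFs seeded at half a million per well in DMEM with 10% FCS. Next day compound added at 0, 2.5, 5.0, 7.5 or 10 μM. On the following day, floating and trypsinized adherent cells were pooled and stained with Annexin V-FITC and PI in binding buffer. Analyzed by flow cytometry, with double-negative cells counted as viable.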

[8] = Stability in rat liver microsome at 4 uM after 1 hr; format: ADME; settings: liver microsomes, read-out: Stability
Outline: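 Compound incubated for 1 h in rat microsomal preparations; percentage of parent remaining was reported.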

[9] = Stability in rat plasma after 1 hr at 37.5 degC; format: ADME, cell-free; settings: read-out: Stability
Outline: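 Compound incubated in rat plasma for 1 h; percentage of parent remaining was reported.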

[10] = as §2; format: functional, cell-based
[11] = Membrane permeability assessed as drug permeation at 100 uM at pH 7.2 after 8 hrs by PAMPA; format: ADME; settings: pH 7.2, 8 h
[12] = Chemical stability after 60 days at room temperature by HPLC/LC-MS analysis; format: physicochemical; settings: 1440 h
Outline: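 Solid compounds stored in air at room temperature for 60 days. Stability followed by HPLC combined with LC-MS.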

Mus musculus [13] = assay: Induction of spleen weight shrinkage in human Bcl2 expressing B6 transgenic mouse at 72 umol/kg, ip administered as single dose after 24 hrs; format: functional
Outline: (§3)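 Age- and sex-matched B6Bcl2 transgenic mice (human BCL-2/IgH minigene, B cells accumulating in spleen), free of aggressive lymphoma. Single ip injection at 72 μmol/kg in 500 μL ethanol:Cremophor EL:saline 10:10:80; controls got vehicle alone. Killed with Avertin after 24 h and spleen weighed. Shrinkage expressed as percentage of maximum spleen-weight reduction.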

Mus musculus [14] = assay: Reduction of spleen weight in human Bcl2 expressing B6 transgenic mouse at 72 umol/kg, ip administered as single dose after 24 hrs; format: functional; set-up: scale not given: the % may be the effect or the level left; outline: as §3
[15] = Cytotoxicity against Bax/Bak double knockout mouse fibroblast assessed as induction of cell death at 10 uM by FITC-annexin V and propidium iodide assay; format: cell-based
Outline: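 MEFs (wild-type and Bax/Bak double knockout) seeded at half a million per well in DMEM with 10% FCS; next day compound added at final 0, 2.5, 5.0, 7.5 and 10 μM. After about one day, floating and trypsinised adherent cells were pooled and stained with Annexin V-FITC and PI. Flow cytometry scored Annexin V-negative/PI-negative cells as viable.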

Mus musculus [16] = assay: Toxicity in human Bcl2 expressing B6 transgenic mouse at 120 umol/kg, ip administered as single dose after 24 hrs; format: organism-based; settings: in vivo
Bcl-2-related protein A1 = biological target: T1, Bcl-2-related protein A1 (Homo sapiens, UniProt Q16548); assay: Displacement of F-BakBH3 from Bfl-1 by fluorescence polarization assay
T1 sequence (Q16548 whole entry): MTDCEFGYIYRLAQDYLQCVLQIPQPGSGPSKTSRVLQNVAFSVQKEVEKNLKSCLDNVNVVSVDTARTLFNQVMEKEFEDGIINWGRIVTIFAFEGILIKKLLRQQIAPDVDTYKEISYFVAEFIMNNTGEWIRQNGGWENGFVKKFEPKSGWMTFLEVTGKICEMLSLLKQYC

BP3 [17] = assay: Cytotoxicity against human BP3 cells expressing Bfl1/Mcl1 by FITC-annexin V and propidium iodide assay; format: functional, cell-based

SMILES | EC50 (NCI-H460) | EC50 [1] | EC50 [2] | Activity (BP3 [3]) | Activity [4] | EC50 [5] | Activity (Mus musculus [6]) | Activity [7] | remaining at 1 h, 4 µM [8] | remaining at 1 h [9] | EC50 [10] | logPe [11] | Stability [12] | Activity (Mus musculus [13]) | Activity (Mus musculus [14]) | Activity [15] | Activity (Mus musculus [16]) | IC50 (Bcl-2-related protein A1) | Activity (BP3 [17])
Cc1cc2c(C(=O)NCc3cccc(Cl)c3)c(O)c(O)cc2c(O)c1-c1c(C)cc2c(C(=O)NCc3cccc(Cl)c3)c(O)c(O)cc2c1O | 3.3 µM | 7.3 µM | 5.2 µM | Dose-dependent effect | Active | 8.3 µM | – | – | – | – | – | – | – | – | – | – | – | – | –
Cc1cc2c(C(=O)NCC3CCCCC3)c(O)c(O)cc2c(O)c1-c1c(C)cc2c(C(=O)NCC3CCCCC3)c(O)c(O)cc2c1O | 0.41 µM | 4.9 µM | 4.8 µM | Dose-dependent effect | Active | 3.7 µM | Toxic | 80% | 90% | 89% | 0.9 µM | -6.67 log cm/s | Stable | – | – | – | – | – | –
CCc1ccc(CCNC(=O)c2c(O)c(O)cc3c(O)c(-c4c(C)cc5c(C(=O)NCCc6ccc(CC)cc6)c(O)c(O)cc5c4O)c(C)cc23)cc1 | 0.4 µM | 3 µM | 0.36 µM | – | – | 1.7 µM | Toxic | 80% | 87% | 94% | 0.2 µM | -8.15 log cm/s | Stable | 85% | – | – | – | – | –
Cc1cc2c(C(C)C)c(O)c(O)c(C=O)c2c(O)c1-c1c(C)cc2c(C(C)C)c(O)c(O)c(C=O)c2c1O [GOSSYPOL] | 3 µM | 4.2 µM | 6 µM | – | Active | 3.1 µM | – | Active | – | – | 1.42 µM | – | – | <=40% | <=20% | Active | – | – | –
Cc1cc2cc(O)c(O)cc2c(O)c1-c1c(C)cc2cc(O)c(O)cc2c1O | > 10 µM | > 24.5 µM | 13.4 µM | – | inactive | > 10 µM | Non-toxic | – | – | – | – | – | – | inactive | – | – | – | – | –
Cc1cc2c(C(=O)O)c(O)c(O)cc2c(O)c1-c1c(C)cc2c(C(=O)O)c(O)c(O)cc2c1O | > 30 µM | > 30 µM | > 30 µM | Dose-dependent effect | inactive | > 30 µM | – | – | – | – | > 30 µM | – | – | – | – | – | – | – | –
Cc1cc2c(CC3CCCC3)c(O)c(O)cc2c(O)c1-c1c(C)cc2c(CC3CCCC3)c(O)c(O)cc2c1O | 1.8 µM | 4.5 µM | 10.9 µM | – | Active | 11.2 µM | Non-toxic | – | 75% | 81% | – | -6.27 log cm/s | – | – | – | – | Non-toxic | – | –
Cc1cc2c(C(=O)Nc3cccc(C(F)(F)F)c3)c(O)c(O)cc2c(O)c1-c1c(C)cc2c(C(=O)Nc3cccc(C(F)(F)F)c3)c(O)c(O)cc2c1O | 16.7 µM | 12.6 µM | 28.7 µM | Dose-dependent effect | Active | 12.2 µM | – | – | – | – | – | – | – | – | – | – | – | – | –
Cc1cc2c(C(=O)NC(C)c3ccc(Cl)cc3)c(O)c(O)cc2c(O)c1-c1c(C)cc2c(C(=O)NC(C)c3ccc(Cl)cc3)c(O)c(O)cc2c1O (stereo not drawn) | 0.5 µM | 5.5 µM | 3.2 µM | – | Active | 5 µM | Toxic | 80% | 71% | 94% | 1.5 µM | -7.92 log cm/s | Stable | 85% | 40% | – | – | – | –
Cc1cc2c(C(C)C)c(O)c(O)cc2c(O)c1-c1c(C)cc2c(C(C)C)c(O)c(O)cc2c1O [APOGOSSYPOL] | 3.5 µM | 5 µM | – | – | – | 10.4 µM | Non-toxic | – | 64% | 53% | 4.7 µM | -7.16 log cm/s | Stable | <=40% | <=20% | – | – | > 10 µM | –
Cc1cc2c(C(=O)NCCc3cccc(Cl)c3)c(O)c(O)cc2c(O)c1-c1c(C)cc2c(C(=O)NCCc3cccc(Cl)c3)c(O)c(O)cc2c1O | 0.99 µM | 4.6 µM | 7.8 µM | – | Active | 3.2 µM | Toxic | 80% | 90% | – | 0.41 µM | -7.71 log cm/s | Stable | – | 40% | – | – | – | –
Cc1cc2c(CCc3ccccc3)c(O)c(O)cc2c(O)c1-c1c(C)cc2c(CCc3ccccc3)c(O)c(O)cc2c1O | 0.92 µM | 9.8 µM | 0.58 µM | – | Active | 2.4 µM | Non-toxic | – | 89% | 80% | 4.14 µM | -6.61 log cm/s | Stable | – | – | – | Non-toxic | – | –
Cc1cccc(CNC(=O)c2c(O)c(O)cc3c(O)c(-c4c(C)cc5c(C(=O)NCc6cccc(C)c6)c(O)c(O)cc5c4O)c(C)cc23)c1 | 2.9 µM | 4.8 µM | 3.1 µM | Dose-dependent effect | Active | 10.2 µM | – | – | – | – | – | – | – | – | – | – | – | – | –
CN(C)CC[C@H](CSc1ccccc1)Nc1ccc(S(=O)(=O)NC(=O)c2ccc(N3CCN(Cc4ccccc4-c4ccc(Cl)cc4)CC3)cc2)cc1[N+](=O)[O-] | – | – | – | – | – | – | – | – | – | – | – | – | – | – | – | – | – | – | inactive

Reference: ChEMBL document CHEMBL1158469 (J Med Chem, 2009)
